Results: ChEMBL document CHEMBL4145607, “Tamarixetin Exhibits Anti-inflammatory Activity and Prevents Bacterial Sepsis by Increasing IL-10 Production” (J Nat Prod, 2018)
Active and inactive are the calls of the source. The calls are words filed in the database; no cut-off is given here.

Test system: BMDC
Experiment: Inhibition of Escherichia coli DH5alpha infection-induced immune response in C57BL/6 mouse BMDC assessed as increase in IL10 secretion at 25 uM pretreated for 60 to 120 mins followed by Escherichia coli DH5alpha infection for 6 hrs by ELISA
Type: functional, cell-based
In short: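 C57BL/6 BMDCs received 25 μM compound and E. coli DH5α, 3 × 10^6 CFU·mL−1. Schedules were: compound 30 min before a 6 h infection; co-addition for 6 h; or compound for 30, 60, 90 or 120 min plus 6 h infection. Supernatant TNF-α, IL-6, IL-10 and IL-12p70 were measured by ELISA. At least three experiments in triplicate.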

With `COc1ccc(-c2oc3cc(O)cc(O)c3c(=O)c2O)cc1O` [TAMARIXETIN] the inhibition was “inactive”.
